# High-throughput results (PubChem BioAssay)
# TRPML3 agonist – human mucolipin-3 channel agonism | Q8TDD5 | 220,000 compounds, 0.29% hits | AID 1448 | HEK293 TRPML3-YFP, Fluo-8 calcium fluorescence; 100% = the carbachol control signal | activation, % at 3 µM;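 active means activation above its plate's cutoff, the mean activation of the plate's test wells plus 3 SD, cut at about 12% in these data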
# Target sequence (Q8TDD5 whole entry, looked up): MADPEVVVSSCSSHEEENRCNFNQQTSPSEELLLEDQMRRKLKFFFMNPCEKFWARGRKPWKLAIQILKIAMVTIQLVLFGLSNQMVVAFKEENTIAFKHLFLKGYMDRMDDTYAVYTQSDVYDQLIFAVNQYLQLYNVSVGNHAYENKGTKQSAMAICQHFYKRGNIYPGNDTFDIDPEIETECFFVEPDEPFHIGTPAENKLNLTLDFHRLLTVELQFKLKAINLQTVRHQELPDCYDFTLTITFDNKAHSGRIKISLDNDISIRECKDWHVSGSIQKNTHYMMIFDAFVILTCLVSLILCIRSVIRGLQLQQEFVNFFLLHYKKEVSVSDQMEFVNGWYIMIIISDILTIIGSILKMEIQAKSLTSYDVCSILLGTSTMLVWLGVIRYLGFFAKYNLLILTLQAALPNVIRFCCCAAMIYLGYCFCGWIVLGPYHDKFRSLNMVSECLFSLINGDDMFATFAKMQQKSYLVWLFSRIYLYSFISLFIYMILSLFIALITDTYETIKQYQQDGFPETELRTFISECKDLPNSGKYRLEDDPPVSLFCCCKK
#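 Test system – HEK293 line with stable expression of human TRPML3-YFP channel · Control set – carbachol 87 µM final as high control (100%), DMSO as low control (0%) · Signal – Fluo-8 calcium dye fluorescence, ex 470-495, em 515-575 nm · Incubation – 1-h 37 °C dye load, 5-s basal, 120-s post-compound reads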
# zfTRPN1 agonist – agonists of zebrafish TRPN1 channel; HEK293 zebrafish TRPN1-YFP, Fluo-8 calcium fluorescence; 100% = response to 87 µM carbachol; activation, % at 3 µM; 220,000 compounds, 0.18% hits;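 active means activation above its plate's cutoff, the mean activation of test wells on that plate plus 3 SD, cut at about 19% in these data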
#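 Material: zebrafish TRPN1-YFP in HEK293 cells; Doses: single test compound dose, 3 µM nominal, 0.3% DMSO; Timing: dye loading 1 h at 37 °C, then 30 min room temperature; Technique: intracellular calcium fluorescence with Fluo-8; Benchmarks: high carbachol 87 µM, low DMSO alone.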
# CRFR2-BP ag – agonists of human CRF-binding protein/CRF-R2 receptor complex | HEK293 CRF-R2/CRF-BP, calcium dye fluorescence (FLIPR); percent of saturating CRF peptide response | activation, % at 13.2 µM | 350,000 compounds, 0.46% hits | AID 588473;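 active means activation of at least 50%, plus an integration ratio under a set limit after plate pattern correction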
# GPR7 antagonist – human neuropeptides B/W receptor 1 antagonism | GPR7-expressing cells, fluorescence antagonist assay | inhibition, % at 4.4 µM | 290,000 compounds, 1.1% hits | AID 1861; in the data active means inhibition above about 16%, passing the limit was not always enough;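 further: cells stimulated with the agonist NPW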
# CRFBP-R2 block – blocks CRF-induced signaling of the CRF-BP/CRF-R2 complex; HEK293 CRF-R2/CRF-BP, CRF-induced calcium fluorescence; inhibition, % at 11.8 µM; 350,000 compounds, 0.59% hits;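 active means inhibition of the ligand-induced calcium signal above about 50% at the single tested concentration, limit read from the data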
# GPR7 antag conf – human GPR7 antagonism, confirmation assay; GPR7-expressing cells, calcium fluorescence antagonist mode; AID 1952; 2,400 compounds, 52% hits; shares compounds with GPR7 antagonist; inhibition, % at 4.4 µM; in the data active means inhibition above about 24%;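 further: stimulated with the GPR7 agonist NPW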
# MCHR1 antag – antagonizes human MCHR1, a GPR7 antagonist counter-screen. MCHR1-expressing cells, fluorescence antagonist assay. shares compounds with GPR7 antagonist. AID 2148. 2,400 compounds, 62% hits. inhibition, % at 4.4 µM; in the data active means inhibition above about 22%
# A number is an active result; n = inactive; x = no result given. Only some compounds are listed: those with a hit (about 2% of all), similar ones and a draw of the others.
SMILES,TRPML3 agonist,zfTRPN1 agonist,CRFR2-BP ag,GPR7 antagonist,CRFBP-R2 block,GPR7 antag conf,MCHR1 antag
Cc1ccc(NCc2nnc(SCC(N)=O)o2)c(C)c1,n,n,n,n,n,x,x
COc1ccc(NC(=S)NC(NC(=O)c2cccc(Cl)c2)C(Cl)(Cl)Cl)c([N+](=O)[O-])c1 (configuration not stated),n,n,n,n,n,x,x
COc1ccc(NS(=O)(=O)c2cccc(C(=O)NCC(c3ccc(F)cc3)N3CCOCC3)c2)cc1 (configuration not stated),x,x,n,31,n,27,n
CN1CCC(NC(=O)c2cc(-c3cccc(Br)c3)nc3ccccc23)CC1,x,x,n,42,n,37,32
O=C(CN1C(=O)c2ccc(Br)cc2C1=O)NCC1CCCO1 (configuration not stated),x,x,n,n,n,x,x
C[C@H]1NC(=O)[C@@]2(C)[C@H](c3ccccc3)[C@H]3COc4ccccc4[C@@H]3N2C1=O,x,x,n,x,n,x,x
CCN1CCc2c(sc(NC(=O)Nc3ccc(Cl)c(Cl)c3)c2C(N)=O)C1,84,195,239,58,n,60,81
Nc1cccc(-c2nc3ccc(C(=O)c4ccccc4)cc3[nH]2)c1,x,x,n,42.7,n,27.3,63.0
Cn1cccc1/C=C1\Cc2ccccc2C1=O,n,n,n,n,n,x,x
Nc1ccc2nc(-c3ccccc3)[nH]c2c1,n,n,n,n,n,x,x
COc1cc(NC(=O)Nc2cccc([N+](=O)[O-])c2)cc(OC)c1,n,n,n,28,n,n,74
O=C(/C(=C\c1ccccc1)c1nc2ccccc2[nH]1)c1ccc(Cl)cc1,n,n,n,n,n,x,x
CCCN(C(=O)Cn1ncc2c([nH]c3ccccc32)c1=O)c1ccccc1C,x,x,n,n,n,x,x
COc1ccc(-c2c(C#Cc3ccc(N(C)C)cc3)c3ccccc3n2C)cc1,x,x,n,x,n,x,x
CC1(C)C[C@H]2C3=CCC4[C@@]5(C)CC[C@H](O[C@@H]6O[C@H](C(=O)O)[C@@H](O)[C@H](O)[C@H]6O)[C@@](C)(CO)C5CC[C@@]4(C)[C@]3(C)C[C@H](O)[C@@]2(CO)[C@@H](O)[C@@H]1O (some centres not stated),x,x,n,x,n,x,x
COc1ccccc1CCNC(=O)C(=O)NCC1OCCN1S(=O)(=O)c1ccc(F)cc1 (configuration not stated),x,x,n,28,n,n,n
CCN(CC(=O)Nc1ccc(OC)cc1)C(=O)Cc1cccs1,x,x,n,x,n,x,x
CC(C)N1CCN(Cc2cccc3nonc23)CC1CCO (configuration not stated),n,n,n,n,n,x,x
Clc1cccc(Cl)c1CON/C=N/c1ncnc2sccc12,n,n,n,n,n,x,x
COc1ccc(C2Nc3ccccc3C(=O)N2Cc2ccco2)cc1COc1ccccc1F (configuration not stated),n,n,n,26.0,n,25.3,36.1
Clc1cccc(-c2nnc(SC/C=C/c3ccccc3)n2Cc2ccco2)c1,n,n,n,27,60,44,72
CCn1c(/C=C/N(C(C)=O)c2ccccc2)[n+](CC)c2ccc(Cl)cc21,n,n,n,n,n,x,x
Cc1ccccc1Oc1ncnc2oc(-c3ccccc3)cc12,n,n,n,29,n,31,n
CCCCNC(=O)CN1C(=O)C(CC)Oc2ccc(Cl)cc21 (configuration not stated),n,n,n,28,n,n,25
CNC(=O)N1CCC(C(=O)c2c(C)c(C)c(C)c(C)c2C)CC1,x,x,n,n,n,x,x
SMILES,TRPML3 agonist,zfTRPN1 agonist,CRFR2-BP ag,GPR7 antagonist,CRFBP-R2 block,GPR7 antag conf,MCHR1 antag
COc1ccc(/C=C2/CC/C(=C\c3ccc(OC)c(OC)c3OC)C2=O)c(OC)c1OC,n,n,52,23,n,n,67
O=[N+]([O-])c1ccc(C2CC(c3ccccc3)=Nc3ccccc3S2)cc1 (configuration not stated),n,n,n,n,n,n,74
C=CCSc1nsc(NC(=O)Nc2ccc(F)cc2)n1,x,x,n,36,n,61,61
COc1ccccc1OCC(=O)Nc1c2c(nn1-c1ccccc1)CS(=O)(=O)C2,x,x,n,23,n,n,n
c1ccc(-c2cc3ccccc3[nH]2)cc1,x,x,n,n,n,x,x
CC(C)C(=O)Nc1ccc(NC(=O)CCc2ccccc2)cn1,n,n,n,23,n,n,n
COc1cccc(CN2CC(C(=O)NC3CCC(O)CC3)CCC2=O)c1 (configuration not stated),x,x,n,n,n,x,x
Cc1cc(/C=C2/C(=N)N3C(=NC2=O)SN=C3S(C)(=O)=O)c(C)n1-c1ccccc1F,n,n,n,n,n,x,x
CC(NCc1ccc(OCc2ccc(Cl)cc2)cc1)C(O)c1ccccc1 (configuration not stated),n,n,n,27.3,n,58.2,80.9
CCOc1ccccc1C1C2=C(COC2=O)Nc2cc3c(cc21)OCO3 (configuration not stated),n,n,n,n,n,x,x
CN1C(=O)[C@H]2[C@@H](c3ccc(C(F)(F)F)cc3)N[C@]3(CCCN(Cc4ccc(C(F)(F)F)cc4)C3=O)[C@H]2C1=O,x,x,n,x,n,x,x
CCC(CC)C(=O)Nc1ccc(Cl)c(Cl)c1,n,n,n,n,n,x,x
C=CCNC(=O)CSc1nc2ccccc2c(=O)n1CCc1ccc(OC)c(OC)c1,x,x,n,n,n,x,x
Cc1sc(NC(=O)C2CCCCC2C(=O)O)c(C(N)=O)c1C (configuration not stated),n,n,n,22,n,n,n
COc1ccc(NC(=O)CN2C(=O)NC(C)(c3ccc4c(c3)OCCO4)C2=O)cc1S(N)(=O)=O (configuration not stated),x,x,n,x,n,x,x
c1ccc(-c2ccc(CN3CCSCC3)cc2)cc1,x,x,n,24,n,n,n
O=C(COc1ccc(C(=O)c2ccccc2)cc1)Nc1ncccc1O,x,x,n,n,n,x,x
CN(C)C1=NC[C@H](Cc2ccccc2)N1CC1CCC(C(C)(C)C)CC1 (some centres not stated),x,x,n,45,n,41,n
COc1ccc(C(CNC(=O)c2ccc(S(=O)(=O)N3CCCC3)cc2)N2CCOCC2)cc1 (configuration not stated),n,n,n,n,n,x,x
O=C(Oc1ccc2c(c1)OCO2)c1ccc(F)cc1Cl,n,n,n,22,n,n,n
COC(=O)C1CCCCN1C(=O)c1cc(COc2cccc3cnccc23)on1 (configuration not stated),x,x,x,35,x,28,53
Cc1ccc(NS(=O)(=O)c2ccc(C(=O)NCC(c3ccco3)N(C)C)cc2)cc1 (configuration not stated),x,x,n,34,n,52,43
COC(=O)c1ccc(NC(=O)COc2ccc([N+](=O)[O-])cc2)cc1,n,n,n,n,n,x,x
c1ccc(CCn2nnnc2C(c2cccs2)N2CCN(Cc3ccc4c(c3)OCO4)CC2)cc1 (configuration not stated),n,n,n,22,n,n,34
CC(OC(=O)[C@H](C)NC(=O)c1ccccc1Cl)C(=O)NCc1ccc2c(c1)OCO2 (some centres not stated),x,x,n,x,n,x,x
N#Cc1ccccc1S(=O)(=O)N1CCN(CC(=O)NCC2(N3CCOCC3)CCCCC2)CC1,x,x,n,x,n,x,x
